What is called EC50 is the concentration at which the effect is half-maximal. A higher EC50 goes with weaker potency.

SMILES strings stand for the structures.

From ChEMBL document CHEMBL1152575, “Synthesis and GABA(A) receptor activity of 2,19-sulfamoyl analogues of allopregnanolone” (Bioorg Med Chem, 2009) come the findings set out here.

Common to all, as to type: tissue-based
Experiment [1] is filed under the species Rattus norvegicus. Kind of experiment: Stimulation [3H]flunitrazepam binding to benzodiazepine binding site of GABA-A receptor in Sprague-Dawley rat cerebellum at 800 nM by liquid scintillation spectrophotometry. An outline of the steps:
(§1)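 Male rat (200–250 g) cerebellar P2 membranes, washed and resuspended in 50 mM Tris–HCl pH 7.1 (~1 mg/mL protein). Incubated with 1 nM [3H]flunitrazepam and steroids at 10–800 nM for 90 min at 4 °C. Steroids were in DMSO, diluted 1:1000 in buffer just before use. 1 µM diazepam defined non-specific binding. Filtered, then scintillation counting. Mean of four experiments in duplicate.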

Experiment [2] is filed under the species Rattus norvegicus. Description: Stimulation [3H]flunitrazepam binding to benzodiazepine binding site of GABA-A receptor in Sprague-Dawley rat cerebellum by liquid scintillation spectrophotometry. An outline of the steps:
as §1

The species entered for experiment [3] is Rattus norvegicus. Description: Stimulation [3H]muscimol binding to GABA binding site of GABA-A receptor in Sprague-Dawley rat cerebellum at 20 nM by liquid scintillation spectrophotometry. An outline of the steps:
(§2)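 Rat cerebellar P2 membranes (male, 200–250 g) in 50 mM Tris–acetate pH 7.4, about 1 mg/mL protein. Incubated with 10 nM [3H]muscimol and steroids at 20–1000 nM for 60 min at 4 °C. Steroid DMSO stocks were diluted 1:1000 in buffer. 10 µM GABA defined non-specific binding. Vacuum filtration over glass-fibre filters, scintillation counting. Four experiments in duplicate, averaged.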

The species entered for experiment [4] is Rattus norvegicus. Description: Stimulation [3H]muscimol binding to GABA binding site of GABA-A receptor in Sprague-Dawley rat cerebellum at 50 nM by liquid scintillation spectrophotometry. An outline of the steps: as §2
For experiment [5], the species on record is Rattus norvegicus. Description: Stimulation [3H]muscimol binding to GABA binding site of GABA-A receptor in Sprague-Dawley rat cerebellum at 100 nM by liquid scintillation spectrophotometry. An outline of the steps: as §2
For experiment [6], the species on record is Rattus norvegicus. Description: Stimulation [3H]muscimol binding to GABA binding site of GABA-A receptor in Sprague-Dawley rat cerebellum at 200 nM by liquid scintillation spectrophotometry. An outline of the steps:
as §2

For experiment [7], the species on record is Rattus norvegicus. Description: Stimulation [3H]muscimol binding to GABA binding site of GABA-A receptor in Sprague-Dawley rat cerebellum at 400 nM by liquid scintillation spectrophotometry. An outline of the steps:
as §2

The species entered for experiment [8] is Rattus norvegicus. Description: Stimulation [3H]muscimol binding to GABA binding site of GABA-A receptor in Sprague-Dawley rat cerebellum at 800 nM by liquid scintillation spectrophotometry. An outline of the steps: as §2
The species entered for experiment [9] is Rattus norvegicus. Description: Stimulation [3H]muscimol binding to GABA binding site of GABA-A receptor in Sprague-Dawley rat cerebellum at 1000 nM by liquid scintillation spectrophotometry. An outline of the steps:
as §2

The species named for experiment [10] is Rattus norvegicus. Description: Stimulation [3H]muscimol binding to GABA binding site of GABA-A receptor in Sprague-Dawley rat cerebellum by liquid scintillation spectrophotometry. An outline of the steps: as §2
The species named for experiment [11] is Rattus norvegicus. Kind of experiment: Stimulation [3H]flunitrazepam binding to benzodiazepine binding site of GABA-A receptor in Sprague-Dawley rat cerebellum at 10 nM by liquid scintillation spectrophotometry. An outline of the steps:
as §1

For experiment [12], the species on record is Rattus norvegicus. Description: Stimulation [3H]flunitrazepam binding to benzodiazepine binding site of GABA-A receptor in Sprague-Dawley rat cerebellum at 25 nM by liquid scintillation spectrophotometry. An outline of the steps:
as §1

The species entered for experiment [13] is Rattus norvegicus. Kind of experiment: Stimulation [3H]flunitrazepam binding to benzodiazepine binding site of GABA-A receptor in Sprague-Dawley rat cerebellum at 50 nM by liquid scintillation spectrophotometry. An outline of the steps:
as §1

Experiment [14] is filed under the species Rattus norvegicus. Description: Stimulation [3H]flunitrazepam binding to benzodiazepine binding site of GABA-A receptor in Sprague-Dawley rat cerebellum at 100 nM by liquid scintillation spectrophotometry. An outline of the steps: as §1
The species named for experiment [15] is Rattus norvegicus. Description: Stimulation [3H]flunitrazepam binding to benzodiazepine binding site of GABA-A receptor in Sprague-Dawley rat cerebellum at 250 nM by liquid scintillation spectrophotometry. An outline of the steps:
as §1

The species named for experiment [16] is Rattus norvegicus. Description: Stimulation [3H]flunitrazepam binding to benzodiazepine binding site of GABA-A receptor in Sprague-Dawley rat cerebellum at 500 nM by liquid scintillation spectrophotometry. An outline of the steps:
as §1

Regarding `CC(=O)[C@H]1CC[C@H]2[C@@H]3CC[C@H]4C[C@H](O)CC[C@]4(C)[C@H]3CC[C@]12C`, the Activity in the experiment filed under Rattus norvegicus [1] stood at 140%; in the experiment listed under Rattus norvegicus [3], 95%; in the experiment listed under Rattus norvegicus [4] it was 100%; in the experiment filed under Rattus norvegicus [5] it was 108%; in the experiment filed under Rattus norvegicus [6], 106%; in the experiment listed under Rattus norvegicus [7], 116%. For the same compound, the Activity came out at 165% in the experiment filed under Rattus norvegicus [8]; 173% in the experiment listed under Rattus norvegicus [9]; 93% in the experiment listed under Rattus norvegicus [11]; 93% in the experiment filed under Rattus norvegicus [12]; 92% in the experiment listed under Rattus norvegicus [13]; 97% in the experiment listed under Rattus norvegicus [14]. The Activity turned out to be 122% in the experiment filed under Rattus norvegicus [15] and 132% in the experiment filed under Rattus norvegicus [16]. Moreover, the 50% effective concentration (EC50) in the experiment filed under Rattus norvegicus [2] was 265 nM; in the experiment filed under Rattus norvegicus [10] it was 658 nM.

Consider `CC(=O)[C@H]1CC[C@H]2[C@@H]3CC[C@H]4C[C@H](O)[C@@H]5C[C@]4(COS(=O)(=O)N5Cc4ccccc4)[C@H]3CC[C@]12C`, for which the Activity in the experiment listed under Rattus norvegicus [1] came to 134%; in the experiment listed under Rattus norvegicus [3], 119%; in the experiment listed under Rattus norvegicus [4], 121%; in the experiment filed under Rattus norvegicus [5], 121%; in the experiment listed under Rattus norvegicus [6], 117%; in the experiment filed under Rattus norvegicus [7], 124%. The Activity was 124% in the experiment filed under Rattus norvegicus [8]; 141% in the experiment filed under Rattus norvegicus [9]; 108% in the experiment filed under Rattus norvegicus [11]; 113% in the experiment listed under Rattus norvegicus [12]; 118% in the experiment listed under Rattus norvegicus [13]; 117% in the experiment filed under Rattus norvegicus [14]. The Activity in the experiment listed under Rattus norvegicus [15] was determined as 122%; in the experiment listed under Rattus norvegicus [16], 125%. Besides, the 50% effective concentration (EC50) in the experiment filed under Rattus norvegicus [2] was determined as 81 nM; in the experiment listed under Rattus norvegicus [10], 1890 nM.

For the compound `CC(=O)[C@H]1CC[C@H]2[C@@H]3CC[C@H]4C[C@H](O)[C@@H]5C[C@]4(COS(=O)(=O)N5)[C@H]3CC[C@]12C`, the Activity in the experiment filed under Rattus norvegicus [1] is 170%; in the experiment listed under Rattus norvegicus [3] it was 100%; in the experiment filed under Rattus norvegicus [4] it was 105%; in the experiment filed under Rattus norvegicus [5] it was 108%; in the experiment listed under Rattus norvegicus [6], 106%; in the experiment listed under Rattus norvegicus [7], 118%. For the same compound, the Activity came out at 170% in the experiment filed under Rattus norvegicus [8]; 176% in the experiment listed under Rattus norvegicus [9]; 104% in the experiment filed under Rattus norvegicus [11]; 113% in the experiment listed under Rattus norvegicus [12]; 122% in the experiment filed under Rattus norvegicus [13]; 122% in the experiment filed under Rattus norvegicus [14]. For the same compound, the Activity in the experiment listed under Rattus norvegicus [15] and in the experiment filed under Rattus norvegicus [16] was 126% each time. The EC50 was found to be 63 nM in the experiment listed under Rattus norvegicus [2] and 542 nM in the experiment filed under Rattus norvegicus [10].

In the case of `CC(=O)[C@H]1CC[C@H]2[C@@H]3CC[C@H]4C[C@H](F)[C@@H]5C[C@]4(COS(=O)(=O)N5)[C@H]3CC[C@]12C`, the Activity in the experiment filed under Rattus norvegicus [1] is 98%; in the experiment filed under Rattus norvegicus [8], 96%.
